pEC50: −log10 of the molar value. In brackets after ≈: the same amount, converted by molar mass.
Experiments:
[1] = target: Motilin receptor (Oryctolagus cuniculus, UniProt A5A4K8); experiment: Agonist activity at motilin receptor in rabbit smooth muscle assessed as increase of muscle contraction; type: functional
[2] = system: Streptococcus pneumoniae; experiment: Antibacterial activity against erythromycin-sensitive Streptococcus pneumoniae ATCC 6301; type: functional
In short: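 Minimal growth inhibitory concentration (MIC) determined against the highly erythromycin-sensitive strain Streptococcus pneumoniae ATCC6301.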

[3] = target: Motilin receptor (Oryctolagus cuniculus) (UniProt A5A4K8); experiment: Agonist activity at motilin receptor in rabbit smooth muscle assessed as increase of muscle contraction at EC90 concentration treated three cycles of administration measured after 4th dose; type: functional
Chain of Motilin receptor (Oryctolagus cuniculus) (A5A4K8 as listed by the source): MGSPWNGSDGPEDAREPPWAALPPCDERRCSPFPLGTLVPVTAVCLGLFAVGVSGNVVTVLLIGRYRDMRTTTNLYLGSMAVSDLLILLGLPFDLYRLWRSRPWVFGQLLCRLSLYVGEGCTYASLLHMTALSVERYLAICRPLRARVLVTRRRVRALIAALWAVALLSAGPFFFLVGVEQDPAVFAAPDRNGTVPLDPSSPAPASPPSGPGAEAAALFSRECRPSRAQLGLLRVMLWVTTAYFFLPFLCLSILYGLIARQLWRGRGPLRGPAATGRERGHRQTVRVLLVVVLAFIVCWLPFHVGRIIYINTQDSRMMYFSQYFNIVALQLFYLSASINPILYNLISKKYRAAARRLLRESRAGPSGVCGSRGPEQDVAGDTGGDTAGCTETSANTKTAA
In short: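 Rabbit smooth muscle strip contractility assay. Drug given at its EC90 concentration for three cycles of administration and washout. The contractile response is expressed as % response at the 4th dose.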

[4] = target: hERG (KCNH2) (Homo sapiens, UniProt Q12809); experiment: Inhibition of human ERG expressed in HEK cells at 30 uM; type: cell-based, HEK293; conditions: HEK cells expressing human ERG
Chain of hERG (KCNH2) (Q12809 whole entry): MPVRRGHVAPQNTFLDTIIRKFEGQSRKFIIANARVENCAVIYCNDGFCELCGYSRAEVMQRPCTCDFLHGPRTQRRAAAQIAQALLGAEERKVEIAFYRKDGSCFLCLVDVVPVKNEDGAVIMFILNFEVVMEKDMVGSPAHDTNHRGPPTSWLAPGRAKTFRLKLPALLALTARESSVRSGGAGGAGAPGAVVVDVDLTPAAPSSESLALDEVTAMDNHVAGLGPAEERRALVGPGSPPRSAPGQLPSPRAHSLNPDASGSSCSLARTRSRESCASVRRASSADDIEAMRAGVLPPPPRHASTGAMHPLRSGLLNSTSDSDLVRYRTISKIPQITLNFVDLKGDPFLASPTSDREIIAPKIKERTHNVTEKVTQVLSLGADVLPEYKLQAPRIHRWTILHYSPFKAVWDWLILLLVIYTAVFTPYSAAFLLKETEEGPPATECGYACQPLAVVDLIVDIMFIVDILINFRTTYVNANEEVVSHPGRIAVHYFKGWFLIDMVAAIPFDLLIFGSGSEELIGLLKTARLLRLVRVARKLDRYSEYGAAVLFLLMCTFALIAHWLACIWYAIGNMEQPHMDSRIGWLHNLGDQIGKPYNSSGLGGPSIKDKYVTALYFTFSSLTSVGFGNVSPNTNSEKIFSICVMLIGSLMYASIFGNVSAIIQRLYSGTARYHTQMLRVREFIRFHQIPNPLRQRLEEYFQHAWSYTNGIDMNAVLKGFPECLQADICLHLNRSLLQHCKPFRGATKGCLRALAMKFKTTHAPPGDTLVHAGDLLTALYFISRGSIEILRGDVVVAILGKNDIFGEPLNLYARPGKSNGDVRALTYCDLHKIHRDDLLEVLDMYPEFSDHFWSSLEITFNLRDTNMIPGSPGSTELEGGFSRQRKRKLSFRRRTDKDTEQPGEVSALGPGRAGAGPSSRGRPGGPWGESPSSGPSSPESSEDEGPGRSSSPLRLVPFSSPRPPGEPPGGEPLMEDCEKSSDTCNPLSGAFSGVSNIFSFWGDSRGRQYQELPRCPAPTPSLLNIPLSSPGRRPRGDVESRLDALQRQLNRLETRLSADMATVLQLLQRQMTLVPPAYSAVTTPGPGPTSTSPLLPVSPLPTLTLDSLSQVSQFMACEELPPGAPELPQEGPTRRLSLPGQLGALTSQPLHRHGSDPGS

Chain of Motilin receptor (A5A4K8 whole entry): as the sequence (A5A4K8 as listed by the source) above

Row | pEC50 [1] | MIC [2] | Activity [3] | SMILES | inhibition at 30 µM [4]
1 | 5.14 | – | – | CC[C@H]1OC(=O)[C@H](C)[C@@H](O[C@@H]2C[C@@](C)(OC)[C@@H](O)[C@H](C)O2)[C@H](C)[C@@H](O[C@@H]2O[C@H](C)C[C@H](N(C)CCN)[C@H]2O)[C@](C)(O)C[C@@H](C)[C@H](O)[C@H](C)[C@@H](O)[C@]1(C)O | –
2 | 7.00 | > 128 µg/mL | 89% | CC[C@H]1OC(=O)[C@H](C)[C@@H](O[C@@H]2C[C@@](C)(OC)[C@@H](O)[C@H](C)O2)[C@H](C)[C@@H](O[C@@H]2O[C@H](C)C[C@H](N(C)CC(C)(C)O)[C@H]2O)[C@](C)(O)C[C@@H](C)[C@H](O)[C@H](C)[C@@H](O)[C@]1(C)O | 25%
3 | 6.15 | – | – | CC[C@H]1OC(=O)[C@H](C)[C@@H](O[C@@H]2C[C@@](C)(OC)[C@@H](O)[C@H](C)O2)[C@H](C)[C@@H](O[C@@H]2O[C@H](C)C[C@H](N(C)CCCO)[C@H]2O)[C@](C)(O)C[C@@H](C)[C@H](O)[C@H](C)[C@@H](O)[C@]1(C)O | –
4 | < 5.30 | – | – | CC[C@H]1OC(=O)[C@H](C)[C@@H](O[C@@H]2C[C@@](C)(OC)[C@@H](O)[C@H](C)O2)[C@H](C)[C@@H](O[C@@H]2O[C@H](C)C[C@H](N(C)CC(N)=O)[C@H]2O)[C@](C)(O)C[C@@H](C)[C@H](O)[C@H](C)[C@@H](O)[C@]1(C)O | –
5 | 6.34 | > 128 µg/mL | 93% | CC[C@H]1OC(=O)[C@H](C)[C@@H](O[C@@H]2C[C@@](C)(OC)[C@@H](O)[C@H](C)O2)[C@H](C)[C@@H](O[C@@H]2O[C@H](C)C[C@H](N(C)C[C@@H](C)O)[C@H]2O)[C@](C)(O)C[C@@H](C)[C@H](O)[C@H](C)[C@@H](O)[C@]1(C)O | –
6 | 5.42 | – | – | CC[C@H]1OC(=O)[C@H](C)[C@@H](O[C@@H]2C[C@@](C)(OC)[C@@H](O)[C@H](C)O2)[C@H](C)[C@@H](O[C@@H]2O[C@H](C)C[C@H](N(C)CCF)[C@H]2O)[C@](C)(O)C[C@@H](C)[C@H](O)[C@H](C)[C@@H](O)[C@]1(C)O | –
7 | 6.44 | 128 µg/mL (≈ 164 µM) | 95% | CC[C@H]1OC(=O)[C@H](C)[C@@H](O[C@@H]2C[C@@](C)(OC)[C@@H](O)[C@H](C)O2)[C@H](C)[C@@H](O[C@@H]2O[C@H](C)C[C@H](N(C)C[C@H](C)O)[C@H]2O)[C@](C)(O)C[C@@H](C)[C@H](O)[C@H](C)[C@@H](O)[C@]1(C)O | 16%
8 | 5.62 | – | – | C=C(C)CN(C)[C@H]1C[C@@H](C)O[C@@H](O[C@@H]2[C@@H](C)[C@H](O[C@@H]3C[C@@](C)(OC)[C@@H](O)[C@H](C)O3)[C@@H](C)C(=O)O[C@H](CC)[C@@](C)(O)[C@H](O)[C@@H](C)[C@@H](O)[C@H](C)C[C@@]2(C)O)[C@@H]1O | –
9 | 6.68 | 8 µg/mL (≈ 10.4 µM) | 86% | CC[C@H]1OC(=O)[C@H](C)[C@@H](O[C@@H]2C[C@@](C)(OC)[C@@H](O)[C@H](C)O2)[C@H](C)[C@@H](O[C@@H]2O[C@H](C)C[C@H](N(C)CCO)[C@H]2O)[C@](C)(O)C[C@@H](C)[C@H](O)[C@H](C)[C@@H](O)[C@]1(C)O | –

Second part, the compound before the results:

Row | SMILES | pEC50 [1] | MIC [2] | Activity [3] | inhibition at 30 µM [4]
10 | CC[C@H]1OC(=O)[C@H](C)[C@@H](O[C@@H]2C[C@@](C)(OC)[C@@H](O)[C@H](C)O2)[C@H](C)[C@@H](O[C@@H]2O[C@H](C)C[C@H](NC(C)C)[C@H]2O)[C@](C)(O)C[C@@H](C)[C@H](O)[C@H](C)[C@@H](O)[C@]1(C)O | < 5.30 | > 128 µg/mL | – | –
11 | CC[C@H]1OC(=O)[C@H](C)[C@@H](O[C@@H]2C[C@@](C)(OC)[C@@H](O)[C@H](C)O2)[C@H](C)[C@@H](O[C@@H]2O[C@H](C)C[C@H](N(C)C(C)C)[C@H]2O)[C@](C)(O)C[C@@H](C)[C@H](O)[C@H](C)[C@@H](O)[C@H]1C | 6.97 | 128 µg/mL (≈ 171 µM) | 79% | –
12 | CC[C@H]1OC(=O)[C@H](C)[C@@H](O[C@@H]2C[C@@](C)(OC)[C@@H](O)[C@H](C)O2)[C@H](C)[C@@H](O[C@@H]2O[C@H](C)C[C@H](N(C)CCOC)[C@H]2O)[C@](C)(O)C[C@@H](C)[C@H](O)[C@H](C)[C@@H](O)[C@]1(C)O | 5.11 | – | – | –
13 | CC[C@H]1OC(=O)[C@H](C)[C@@H](O[C@@H]2C[C@@](C)(OC)[C@@H](O)[C@H](C)O2)[C@H](C)[C@@H](O[C@@H]2O[C@H](C)C[C@H](N(C)CC3CC3)[C@H]2O)[C@](C)(O)C[C@@H](C)[C@H](O)[C@H](C)[C@@H](O)[C@]1(C)O | 6.51 | 32 µg/mL (≈ 41.2 µM) | – | –
14 | CC[C@H]1OC(=O)[C@H](C)[C@@H](O[C@@H]2C[C@@](C)(OC)[C@@H](O)[C@H](C)O2)[C@H](C)[C@@H](O[C@@H]2O[C@H](C)C[C@H](N(C)CC(O)CO)[C@H]2O)[C@](C)(O)C[C@@H](C)[C@H](O)[C@H](C)[C@@H](O)[C@]1(C)O (stereo not given in full) | 5.60 | – | – | –
15 | CC[C@H]1OC(=O)[C@H](C)[C@@H](O[C@@H]2C[C@@](C)(OC)[C@@H](O)[C@H](C)O2)[C@H](C)[C@@H](O[C@@H]2O[C@H](C)C[C@H](N(C)C3CCC3)[C@H]2O)[C@](C)(O)C[C@@H](C)[C@H](O)[C@H](C)[C@@H](O)[C@]1(C)O | 6.46 | 128 µg/mL (≈ 165 µM) | 90% | 38%
16 | CC[C@H]1OC(=O)[C@H](C)[C@@H](O[C@@H]2C[C@@](C)(OC)[C@@H](O)[C@H](C)O2)[C@H](C)[C@@H](O[C@@H]2O[C@H](C)C[C@H](N(C)C3CCC3)[C@H]2O)[C@](C)(O)C[C@@H](C)[C@H](O)[C@H](C)[C@@H](O)[C@H]1C | 6.52 | > 128 µg/mL | 71% | –
17 | CC[C@H]1OC(=O)[C@H](C)[C@@H](O[C@@H]2C[C@@](C)(OC)[C@@H](O)[C@H](C)O2)[C@H](C)[C@@H](O[C@@H]2O[C@H](C)C[C@H](N(C)C(C)C)[C@H]2O)[C@](C)(O)C[C@@H](C)[C@H](O)[C@H](C)[C@@H](O)[C@]1(C)O | 6.59 | 32 µg/mL (≈ 41.9 µM) | 76% | 80%
18 | CC[C@H]1OC(=O)[C@H](C)[C@@H](O[C@@H]2C[C@@](C)(OC)[C@@H](O)[C@H](C)O2)[C@H](C)[C@@H](O[C@@H]2O[C@H](C)C[C@H](NC3CCC3)[C@H]2O)[C@](C)(O)C[C@@H](C)[C@H](O)[C@H](C)[C@@H](O)[C@]1(C)O | < 5.30 | 16 µg/mL (≈ 21 µM) | – | –
19 | CC[C@H]1OC(=O)[C@H](C)[C@@H](O[C@@H]2C[C@@](C)(OC)[C@@H](O)[C@H](C)O2)[C@H](C)[C@@H](O[C@@H]2O[C@H](C)C[C@H](N(C)CC(C)(C)O)[C@H]2O)[C@](C)(O)C[C@@H](C)[C@H](O)[C@H](C)[C@@H](O)[C@H]1C | 7.00 | > 128 µg/mL | 56% | –
20 | CC[C@H]1OC(=O)[C@H](C)[C@@H](O[C@@H]2C[C@@](C)(OC)[C@@H](O)[C@H](C)O2)[C@H](C)[C@@H](O[C@@H]2O[C@H](C)C[C@H](N(C)C3COC3)[C@H]2O)[C@](C)(O)C[C@@H](C)[C@H](O)[C@H](C)[C@@H](O)[C@]1(C)O | 5.24 | 32 µg/mL (≈ 41.1 µM) | – | –
21 | CC[C@H]1OC(=O)[C@H](C)[C@@H](O[C@@H]2C[C@@](C)(OC)[C@@H](O)[C@H](C)O2)[C@H](C)[C@@H](O[C@@H]2O[C@H](C)C[C@H](N(C)CC3(C)CC3)[C@H]2O)[C@](C)(O)C[C@@H](C)[C@H](O)[C@H](C)[C@@H](O)[C@]1(C)O | 5.70 | 64 µg/mL (≈ 81 µM) | – | –
22 | CC[C@H]1OC(=O)[C@H](C)[C@@H](O[C@@H]2C[C@@](C)(OC)[C@@H](O)[C@H](C)O2)[C@H](C)[C@@H](O[C@@H]2O[C@H](C)C[C@H](N(C)C3CCCC3)[C@H]2O)[C@](C)(O)C[C@@H](C)[C@H](O)[C@H](C)[C@@H](O)[C@]1(C)O | < 5.30 | 128 µg/mL (≈ 162 µM) | – | –
23 | CC[C@H]1OC(=O)[C@H](C)[C@@H](O[C@@H]2C[C@@](C)(OC)[C@@H](O)[C@H](C)O2)[C@H](C)[C@@H](O[C@@H]2O[C@H](C)C[C@H](N(C)CC(C)C)[C@H]2O)[C@](C)(O)C[C@@H](C)[C@H](O)[C@H](C)[C@@H](O)[C@]1(C)O | 6.44 | – | 81% | –
24 | CC[C@H]1OC(=O)[C@H](C)[C@@H](O[C@@H]2C[C@@](C)(OC)[C@@H](O)[C@H](C)O2)[C@H](C)[C@@H](O[C@@H]2O[C@H](C)C[C@H](N(C)C[C@@H](C)O)[C@H]2O)[C@](C)(O)C[C@@H](C)[C@H](O)[C@H](C)[C@@H](O)[C@H]1C | 6.55 | > 128 µg/mL | 89% | 38%
25 | CC[C@H]1OC(=O)[C@H](C)[C@@H](O[C@@H]2C[C@@](C)(OC)[C@@H](O)[C@H](C)O2)[C@H](C)[C@@H](O[C@@H]2O[C@H](C)C[C@H](N(C)C[C@H](C)O)[C@H]2O)[C@](C)(O)C[C@@H](C)[C@H](O)[C@H](C)[C@@H](O)[C@H]1C | 6.74 | > 128 µg/mL | 70% | –
26 | CC[C@H]1OC(=O)[C@H](C)[C@@H](O[C@H]2C[C@@](C)(OC)[C@@H](O)[C@H](C)O2)[C@H](C)[C@@H](O[C@@H]2O[C@H](C)C[C@H](N(C)C)[C@H]2O)[C@](C)(O)C[C@@H](C)C(=O)[C@H](C)[C@@H](O)[C@]1(C)O [ERYTHROMYCIN] | – | 0.03 µg/mL (≈ 0.0409 µM) | – | –
